Source: ChEMBL document CHEMBL4477254, “Synthesis and biological evaluation of some novel triazole hybrids of curcumin mimics and their selective anticancer activity against breast and prostate cancer cell lines” (Bioorg Med Chem Lett, 2016)
Converted amounts (≈) assume the structure as drawn. The source made the active and inactive calls. The calls are words filed in the database; no cut-off is given here.

Legend:
[1] = Solubility of the compound in distilled water after 24 hrs by HPLC based shake flask method; format: physicochemical
DU-145 [2] = assay: Potency index, ratio of curcumin IC50 to compound IC50 in human DU145 cells; format: functional
Procedure, shortened: (§1)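 IC50 came from an MTT viability assay after 24 h compound exposure, with curcumin run as the standard. Values are mean ± SE of three independent experiments. The index is the curcumin IC50 divided by the compound IC50 in the same cell line.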

MDA-MB-231 [3] = assay: Cytotoxicity against human MDA-MB-231 cells assessed as decrease in cell viability after 24 hrs by MTT assay; format: functional, cell-based; conditions: MDA-MB-231, 24 h
Procedure, shortened: (§2)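 Cell viability by MTT after 24 h compound exposure; curcumin as standard. IC50 in µM from three independent experiments, expressed as mean ± SE.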

MDA-MB-231 [4] = assay: Potency index, ratio of curcumin IC50 to compound IC50 in human MDA-MB-231 cells; format: functional; procedure, shortened: as §1
PC-3 [5] = assay: Induction of apoptosis in human PC3 cells assessed as late apoptotic cells at 4.8 uM after 24 hrs by annexin V-FITC/propidium iodide staining based flow cytometry (reference value: 0.80%); format: functional
Procedure, shortened: (§3)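 MCF-7 cells exposed to 3, 6 or 9 μM and PC-3 cells to 4.8 or 8.8 μM for 24 h, then harvested and dual-stained with Annexin V-FITC/PI and read by flow cytometry. Gates: live AnnexinV⁻/PI⁻, early apoptotic AnnexinV⁺/PI⁻, necrotic AnnexinV⁻/PI⁺.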

PC-3 [6] = assay: Potency index, ratio of curcumin IC50 to compound IC50 in human PC3 cells; format: functional; procedure, shortened: as §1
[7] = Stability of the compound in simulated gastric fluid assessed as compound remaining after 1 hr at 37 degC by UPLC analysis; format: ADME; conditions: read-out: Stability
HEK293 = assay: Cytotoxicity against human HEK293 cells assessed as decrease in cell viability after 24 hrs by MTT assay; format: cell-based; conditions: HEK293, 24 h; procedure, shortened: as §2
[8] = Protein binding in rat plasma at 8 ug/ml after 15 mins by UPLC based charcoal adsorption method; format: ADME, cell-free; conditions: read-out: PPB (converted)
4T1 [9] = assay: Cytotoxicity against mouse 4T1 cells assessed as decrease in cell viability after 24 hrs by MTT assay; format: functional, cell-based; conditions: 4T1, 24 h; procedure, shortened: as §2
PC-3 [10] = assay: Cell cycle arrest in human PC3 cells assessed as accumulation at G2/M phase at 8.8 uM after 24 hrs by propidium iodide staining based flow cytometry (reference value: 2.25%); format: functional
Procedure, shortened: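 Cells treated 24 h with test compound, MCF-7 at various concentrations and PC-3 at various concentrations; cells harvested, stained with propidium iodide and acquired by flow cytometry for cell cycle phase distribution.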

PC-3 [11] = assay: Induction of apoptosis in human PC3 cells assessed as increase in early apoptotic cells after 24 hrs by annexin V-FITC/propidium iodide staining based flow cytometry; format: functional, cell-based; procedure, shortened: as §3
[12] = Stability in rat plasma assessed as compound remaining after 2 hrs at 37 degC by UPLC analysis; format: ADME, cell-free; conditions: read-out: Stability
Procedure, shortened: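 Compound was incubated in plasma, and the percentage remaining intact was calculated at time points up to 2 h.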

MCF7 [13] = assay: Cytotoxicity against human MCF7 cells assessed as decrease in cell viability after 24 hrs by MTT assay; format: functional, cell-based; conditions: MCF7, 24 h; procedure, shortened: as §2
[14] = Intrinsic hepatic clearance in liver microsomes (unknown origin) assessed per mg of protein at 8 ug/ml in presence of NADPH by UPLC analysis; format: ADME, Microsome; conditions: read-out: CLH (converted)
PC-3 [15] = assay: Inhibition of colony formation in human PC3 cells incubated for 24 hrs measured till day 7 by crystal violet staining based assay; format: functional, cell-based
Procedure, shortened: (§4)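 Cells were treated with a range of concentrations for 24 h. The medium was then replaced with complete medium and cells were grown for 7 days. Colonies were stained with 0.1% crystal violet.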

4T1 [16] = assay: Potency index, ratio of curcumin IC50 to compound IC50 in mouse 4T1 cells; format: functional; procedure, shortened: as §1
PC-3 [17] = assay: Induction of apoptosis in human PC3 cells assessed as viable cells at 4.8 uM after 24 hrs by annexin V-FITC/propidium iodide staining based flow cytometry (reference value: 92.24%); format: functional; conditions: PC-3, 24 h, read-out: Activity; procedure, shortened: as §3
PC-3 [18] = assay: Cytotoxicity against human PC3 cells assessed as decrease in cell viability after 24 hrs by MTT assay; format: functional, cell-based; conditions: PC-3, 24 h; procedure, shortened: as §2
DU-145 [19] = assay: Cytotoxicity against human DU145 cells assessed as decrease in cell viability after 24 hrs by MTT assay; format: functional, cell-based; conditions: DU-145, 24 h; procedure, shortened: as §2
[20] = Stability of the compound in simulated intestinal fluid assessed as compound remaining after 2 hrs at 37 degC by UPLC analysis; format: ADME; conditions: read-out: Stability
PC-3 [21] = assay: Induction of apoptosis in human PC3 cells assessed as decrease in live cells after 24 hrs by annexin V-FITC/propidium iodide staining based flow cytometry; format: functional, cell-based; procedure, shortened: as §3
MCF7 [22] = assay: Decrease in Bcl-2 expression in human MCF7 cells at 3 to 9 uM after 24 hrs by Western blot analysis; format: functional, cell-based
Procedure, shortened: (§5)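 MCF-7 or PC-3 cells treated with compound for 24 h, harvested; PCNA, Bax and Bcl-2 protein expression checked by Western blotting.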

[23] = Drug metabolism in liver microsomes (unknown origin) assessed as compound remaining at 5 ug/ml after 5 mins in presence of NADPH by UPLC analysis; format: ADME, Microsome; conditions: read-out: Drug metabolism
Procedure, shortened: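 Microsomal metabolic stability; percentage of compound remaining intact measured after 5 min incubation in presence of microsomes.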

MCF7 [24] = assay: Induction of apoptosis in human MCF7 cells assessed as decrease in live cells after 24 hrs by annexin V-FITC/propidium iodide staining based flow cytometry; format: functional, cell-based
Procedure, shortened: (§6)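 Apoptosis by Annexin V-FITC/PI dual staining: MCF-7 cells treated 24 h at 3, 6 and 9 µM, then harvested, stained and acquired by flow cytometry; early apoptotic = AnnexinV+/PI−, live = AnnexinV−/PI−, necrotic = AnnexinV−/PI+.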

MCF7 [25] = assay: Increase in Bax expression in human MCF7 cells at 3 to 9 uM after 24 hrs by Western blot analysis; format: functional, cell-based; procedure, shortened: as §5
MCF7 [26] = assay: Inhibition of colony formation in human MCF7 cells at 3 to 6 uM incubated for 24 hrs measured till day 7 by crystal violet staining based assay; format: functional, cell-based; procedure, shortened: as §4
MCF7 [27] = assay: Induction of apoptosis in human MCF7 cells assessed as increase in early apoptotic cells after 24 hrs by annexin V-FITC/propidium iodide staining based flow cytometry; format: functional, cell-based; procedure, shortened: as §6
MCF7 [28] = assay: Induction of morphological changes in human MCF7 cells assessed as cell detachment at >6 uM after 24 hrs by phase contrast microscopy; format: functional, cell-based
Procedure, shortened: (§7)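 Cells were exposed to a range of concentrations for 24 h. Cell number and morphology, including detachment from the surface, were assessed by phase-contrast microscopy at 10X magnification.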

MCF7 [29] = assay: Induction of mitochondrial membrane depolarization in human MCF7 cells at 9 uM after 24 hrs by JC-1 staining based flow cytometry (reference value: 11%); format: functional
MCF7 [30] = assay: Induction of apoptosis in human MCF7 cells assessed as necrotic cells at 3 uM after 24 hrs by annexin V-FITC/propidium iodide staining based flow cytometry (reference value: 4.76%); format: functional; procedure, shortened: as §6
MCF7 [31] = assay: Induction of mitochondrial membrane depolarization in human MCF7 cells at 6 uM after 24 hrs by JC-1 staining based flow cytometry (reference value: 11%); format: functional
MCF7 [32] = assay: Induction of morphological changes in human MCF7 cells at 1 to 6 uM after 24 hrs by phase contrast microscopy; format: functional, cell-based; procedure, shortened: as §7
MCF7 [33] = assay: Induction of apoptosis in human MCF7 cells assessed as late apoptotic cells at 6 uM after 24 hrs by annexin V-FITC/propidium iodide staining based flow cytometry (reference value: 5.25%); format: functional; procedure, shortened: as §6

Cc1ccc(/C=C2\CN(Cc3cn(Cc4ccccc4F)nn3)C/C(=C\c3ccc(C)cc3)C2=O)cc1
solubility thermodynamic at 24 h [1]: 1.12 µg/mL (≈ 2.27 µM) | Ratio IC50 (DU-145 [2]): ≤ 9.5 | IC50 (MDA-MB-231 [3]): 10 µM | Ratio IC50 (MDA-MB-231 [4]): <=8.3 | Activity (PC-3 [5]): 0.81% | Ratio IC50 (PC-3 [6]): <=5.7 | remaining at 1 h [7]: 92% | IC50 (HEK293): > 100 µM | fraction unbound at 0.25 h, 8 ug/ml [8]: 0.0301 | IC50 (4T1 [9]): 18 µM | Activity (PC-3 [10]): 8.9% | Activity (PC-3 [11]): Dose-dependent effect | remaining at 2 h [12]: 90% | IC50 (MCF7 [13]): 28.7 µM | CLint scaled at 8 ug/ml [14]: 2630 mL/min/kg | inhibition (PC-3 [15]): Dose-dependent effect | Ratio IC50 (4T1 [16]): <=9.3 | viability at 4.8 µM (PC-3 [17]): 85.3% | IC50 (PC-3 [18]): 8.8 µM | IC50 (DU-145 [19]): 9.5 µM | remaining at 2 h [20]: 30% | Activity (PC-3 [21]): Dose-dependent effect

O=C1/C(=C/c2ccccc2F)CN(Cc2cn(Cc3ccc(F)cc3)nn2)C/C1=C\c1ccccc1F
solubility thermodynamic at 24 h [1]: 2.08 µg/mL (≈ 4.16 µM) | Activity (MCF7 [22]): Active | remaining at 5 min, 5 ug/ml [23]: 46% | Ratio IC50 (DU-145 [2]): ≤ 9.5 | Activity (MCF7 [24]): Dose-dependent effect | IC50 (MDA-MB-231 [3]): 10 µM | Ratio IC50 (MDA-MB-231 [4]): <=8.3 | Ratio IC50 (PC-3 [6]): <=5.7 | Activity (MCF7 [25]): Active | inhibition (MCF7 [26]): Active | remaining at 1 h [7]: 85% | IC50 (HEK293): 46 µM | fraction unbound at 0.25 h, 8 ug/ml [8]: 0.188 | IC50 (4T1 [9]): 6.4 µM | Activity (MCF7 [27]): Dose-dependent effect | Activity (MCF7 [28]): Active | remaining at 2 h [12]: 96% | IC50 (MCF7 [13]): 6 µM | Activity (MCF7 [29]): 89.87% | Activity (MCF7 [30]): 6.18% | Activity (MCF7 [31]): 85.6% | Activity (MCF7 [32]): Active | Ratio IC50 (4T1 [16]): <=9.3 | IC50 (PC-3 [18]): 19.4 µM | IC50 (DU-145 [19]): 8.7 µM | remaining at 2 h [20]: 65% | Activity (MCF7 [33]): 15.2%
